From PubChem BioAssay
An excerpt weighted towards active compounds, which were near 1% of everything screened.
UPR CHOP act: apoptotic UPR (CHOP) activation | CHO-CHOP luciferase reporter, luminescence; percent of tunicamycin response over DMSO baseline | 330,000 compounds, 0.34% hits | AID 449763 | activation, % at 10 µM;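 active = at 10 µM dose, activation of 40% or more, normalized to positive control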;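 note: 100% = tunicamycin at 10 µg/mL and 0% = DMSO alone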
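Material: CHO-CHOP cells, stable luciferase reporter of PERK-eIF2a-CHOP signalling; quantity: 500 reporter cells seeded per well; buffer or medium: F12 medium containing 10% fetal bovine serum; compound: one dose, 10 µM in 0.5% DMSO; incubation: 6 h compound treatment, 37 °C; measured by: Steady-Glo luciferase luminescence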
Beta2AR agonist: agonists of human beta-2 adrenergic receptor inducing internalization | Am2.2-beta2AR cells, FAP receptor internalization, flow cytometry | response, % (no concentration beside the values) | 340,000 compounds, 0.43% hits;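 active = response above a set limit, near 3 SD of response in nonfluorescent compounds, cut at about 42% in these data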
Target sequence (P07550 whole entry, looked up): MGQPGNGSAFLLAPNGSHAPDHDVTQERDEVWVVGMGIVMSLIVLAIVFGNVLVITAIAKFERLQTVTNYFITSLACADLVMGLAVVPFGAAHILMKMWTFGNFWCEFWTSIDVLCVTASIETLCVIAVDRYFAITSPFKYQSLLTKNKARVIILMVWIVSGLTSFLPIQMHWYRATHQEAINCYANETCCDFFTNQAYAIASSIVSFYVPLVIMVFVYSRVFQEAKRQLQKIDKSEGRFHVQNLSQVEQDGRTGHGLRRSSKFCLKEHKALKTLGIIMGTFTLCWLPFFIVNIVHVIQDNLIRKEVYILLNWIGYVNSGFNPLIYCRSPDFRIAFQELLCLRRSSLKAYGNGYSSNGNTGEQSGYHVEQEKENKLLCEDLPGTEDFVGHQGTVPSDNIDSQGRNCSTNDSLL
T cell HTS: modulates CD8 T cell binding to vesicles | 2C CD8+ T cell-vesicle binding, flow cytometry; stronger effect = lower value | response (vesicle binding), % at 7 µM | 330,000 compounds, 0.068% hits;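 active = response, share of CD8 T cells binding vesicles, and their 90th percentile fluorescence all below set limits, cut at about 80% in these data, passing the limit was not always enough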;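 note: values below 100% mean blocked vesicle binding to the CD8+ T cells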
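Incubation: binding step 1.5 h, 37 °C, antibody labelling 20 min, ice; system: murine 2C transgenic CD8+ T lymphocytes; technique: cytometric PE anti-B7-1 and Alexa647 anti-CD8 signals after 1% paraformaldehyde fixation; also added: QL9-charged Drosophila Ld/ICAM-1/B7-1 vesicles; control set: naked versus QL9-loaded vesicles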
XBP1 UPR activ: adaptive UPR (XBP1) activation; CHO-XBP1 luciferase reporter, IRE1-XBP1 UPR activation, luminescence; percent of tunicamycin response, DMSO as zero; activation, % at 20 µM; 330,000 compounds, 0.33% hits;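 active = versus positive control, 20 µM dose yields 30% or more activation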;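 note: 100% = tunicamycin at 10 µg/mL and 0% = DMSO only wells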
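incubation = overnight seeding at 37 °C, 6 h compound treatment at 37 °C | assay system = CHO-XBP1 cells stably carrying IRE1-XBP1-driven luciferase reporter | input = 1000 cells per well | detection = luciferase luminescence | dosing = single point, 20 µM final compound, 1% DMSO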
B2AR ag CP1: activates human beta-2 adrenergic receptor. shares compounds with Beta2AR agonist. Am2.2-beta2AR cells, FAP surface receptor, flow cytometry; stronger effect = lower value. percent response (surface receptor), % at 10 µM. 1,100 compounds, 25% hits. AID 540358;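 active = surface receptor percent response at or below 58%, roughly 3 SD from nonfluorescent compounds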
B2AR FAP counter: flagged in Am2.2 fluorescence counterscreen for beta-2AR agonists; calls only at 10 µM; 1,100 tested, under 10 active; shares compounds with Beta2AR agonist; Am2.2 cells, FAP fluorogen flow cytometry; stronger effect = lower value;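 active = percent response below a set limit in fluorescence channel 1 and below 50% in channel 8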
Numbers without * were called inactive.

Cc1nn(CC(=O)Nc2ccc(C(=O)N3CCCC3)cc2)c(=O)c2ccccc12 was read as UPR CHOP act -3, Beta2AR agonist -1, T cell HTS 405 and XBP1 UPR activ -3.
Screening CC1(C)Cc2c(C#N)c(NCC3CCCO3)nc(-c3ccco3)c2CO1 (stereo unspecified) returned UPR CHOP act -2, Beta2AR agonist 2, T cell HTS 185 and XBP1 UPR activ -4.
Screening Fc1ccc(-[n+]2nc(Nc3ccccc3)sc2-c2c(Cl)cccc2Cl)cc1 returned UPR CHOP act -2, Beta2AR agonist -2, T cell HTS 470 and XBP1 UPR activ 4.
`Clc1ccccc1-c1nn2c(-c3ccncc3)nnc2s1` gave UPR CHOP act 0, Beta2AR agonist -2, T cell HTS 813 and XBP1 UPR activ 3.
Screening CCC(c1c(C)n(C)n(-c2ccccc2)c1=O)c1c(C)n(C)n(-c2ccccc2)c1=O returned UPR CHOP act 1, Beta2AR agonist -11, T cell HTS 802 and XBP1 UPR activ 2.
Cc1cc(Nc2ccccc2)nn1C(=O)c1ccc(Br)cc1 was read as UPR CHOP act 0, Beta2AR agonist 50*, T cell HTS 154, XBP1 UPR activ 1, B2AR ag CP1 121 and B2AR FAP counter inactive.
For CN1CCN(NC(=O)c2cc(-c3ccc(Cl)s3)nc3ccccc23)CC1 the results were UPR CHOP act 1, Beta2AR agonist 13, T cell HTS 552 and XBP1 UPR activ 1.
Screening CC(C)Cc1nc2oc3c(Cl)ncnc3c2c2c1CCC2 returned UPR CHOP act 3, Beta2AR agonist 110*, T cell HTS 417, XBP1 UPR activ 8, B2AR ag CP1 20* and B2AR FAP counter inactive.
`O=c1c2ccccc2nc2c3ccccc3c(NCCN3CCOCC3)nn12` gave UPR CHOP act 1, T cell HTS 270 and XBP1 UPR activ 1.
`COc1ccc(CCNC(=O)CSc2nnc3c(n2)[nH]c2ccc(F)cc23)cc1OC` gave UPR CHOP act 2, Beta2AR agonist 0, T cell HTS 246 and XBP1 UPR activ -7.
`COc1cc(NC(=O)c2ccco2)c(OC)cc1NC(=O)c1cc(OC)c(OC)c(OC)c1` gave UPR CHOP act -1, Beta2AR agonist 0, T cell HTS 336, XBP1 UPR activ -2, B2AR ag CP1 126 and B2AR FAP counter inactive.
For O=C1c2ccccc2C(=O)N1CCc1ccccn1 the results were UPR CHOP act 3, Beta2AR agonist 1, T cell HTS 590 and XBP1 UPR activ 2.
Screening Cc1nc(Oc2ccccc2)c2ccccc2n1 returned UPR CHOP act -1, Beta2AR agonist 3, T cell HTS 233 and XBP1 UPR activ -1.
Screening COC(=O)c1[nH]nc(C(=O)OC(C)(C)C)c1-c1ccccc1 returned UPR CHOP act 1, Beta2AR agonist 2, T cell HTS 206 and XBP1 UPR activ 0.
`Cc1cc(C(=O)COC(=O)CNS(=O)(=O)c2ccc3ccccc3c2)c(C)n1-c1ccccc1` gave UPR CHOP act 2, Beta2AR agonist 47*, T cell HTS 600, XBP1 UPR activ -1, B2AR ag CP1 98 and B2AR FAP counter inactive.
Screening COc1cc(OC)nc(NC(=O)CSc2nnc(-c3ccccc3)n2C2CCCCC2)n1 returned UPR CHOP act -5, Beta2AR agonist 97*, T cell HTS 216, XBP1 UPR activ -5, B2AR ag CP1 19* and B2AR FAP counter inactive.
For O=C(CCNC(=O)C1CCN(S(=O)(=O)c2ccccc2)CC1)Nc1ccccc1 the results were UPR CHOP act 1, Beta2AR agonist 48*, T cell HTS 544, XBP1 UPR activ -4, B2AR ag CP1 107 and B2AR FAP counter inactive.
